Published values collected from several papers.
Lines come from different studies, so protocols differ.
Gpr84: G-protein coupled receptor 84 (Gpr84, Mus musculus, UniProt Q8CIM5)
MDH2: Malate dehydrogenase, mitochondrial (MDH2, Sus scrofa, UniProt P00346)

| SMILES | target | observed | action | method | setting | endpoint | result |
| --- | --- | --- | --- | --- | --- | --- | --- |
| [O-][n+]1cccc(CCOc2ccc(Cl)c3ccccc23)c1 | Gpr84 | cAMP | agonist | – | – | EC50 | 0.011 µM |
| COc1c(Br)cccc1C(=O)Nc1ccc(Sc2nc3ccccc3s2)c(Cl)c1 | MDH2 | enzyme activity | inhibitor | – | – | IC50 | > 62.5 µM |
| CC(C)C[C@H](NC(=O)[C@H](CCCNC(=N)N)NC(=O)[C@H](C)N)C(=O)N[C@@H](Cc1ccc(O)cc1)C(=O)N[C@@H](Cc1ccc(O)cc1)C(=O)N[C@@H](Cc1ccccc1)C(=O)N[C@@H](Cc1c[nH]c2ccccc12)C(=O)N[C@@H](CC(=O)O)C(=O)N[C@H](C(=O)O)[C@@H](C)O | DNA dC->dU-editing enzyme APOBEC-3G (APOBEC3G, Homo sapiens, UniProt Q9HC16) | enzyme activity | inhibitor | – | – | Ki | ~7.8 µM |
| O=C(Nc1ccc(Sc2nc3ccccc3s2)c(Cl)c1)c1cccc(Br)c1O | MDH2 | enzyme activity | inhibitor | – | – | IC50 | > 62.5 µM |
| CCCN1CCN(c2ccc(-c3cncc(Cl)c3N3CCC4(CCNC4=O)CC3)cc2)CC1 | Cyclin-dependent kinase 1 (CDK1, Homo sapiens, UniProt P06493) | cell-free assay | – | – | lysate | Kd | 18.9 µM |
| CC(=O)N[C@@H](CCCNC(=N)N)C(=O)NCCOCCOCC(=O)N[C@H](CC(=O)O)C(=O)N1CCC[C@H]1B(O)O | Dipeptidyl peptidase 4 (DPP4, Homo sapiens, UniProt P27487) | enzyme activity | inhibitor | fluorescence | – | Ki | 7.13 µM |
| Cc1cnc(-c2ccc(-c3ccc(NC(=O)Nc4c(F)cc(F)cc4F)cc3F)c3c2C(=O)NC3)[nH]1 | Proto-oncogene tyrosine-protein kinase Src (SRC, Homo sapiens, UniProt P12931) | binding | – | competition with immobilised ligand | – | Kd | 0.11 µM |
| CNC(=O)c1cc2c(Oc3ccc(NC(=O)C4(C(=O)Nc5ccc(F)cc5)CC4)cc3)ccnc2cc1OC | Tyrosine-protein kinase Mer (MERTK, Homo sapiens, UniProt Q12866) | enzyme activity | inhibitor | radiometric | – | IC50 | 0.0009 µM |
| Cc1ncsc1-c1ccc(CNC(=O)[C@@H]2C[C@@H](O)CN2C(=O)[C@@H](NC(=O)CCCCCCCCCC(=O)N2CCN(CC[C@H](NC(=O)C3(N)CCN(c4ncnc5[nH]ccc45)CC3)c3ccc(Cl)cc3)CC2)C(C)(C)C)cc1 | RAC-alpha serine/threonine-protein kinase (AKT1, Homo sapiens, UniProt P31749) | binding | – | competition with immobilised ligand | – | Kd | 0.01 µM |
| Cc1cc2nc3c(=O)[nH]c(=O)nc-3n(C[C@H](O)[C@H](O)[C@H](O)COP(=O)(O)OP(=O)(O)OC[C@H]3O[C@@H](n4cnc5c(N)ncnc54)[C@H](O)[C@@H]3O)c2cc1C | Protein argonaute-2 (AGO2, Homo sapiens, UniProt Q9UKV8) | binding | – | – | lysate | Kd | 0.021 µM |
| CC(C)(C)n1nc(-c2cnc3cc(OC4CC4)ccc3c2)c(C(N)=O)c1N | Calcium/calmodulin-dependent protein kinase kinase 2 (CAMKK2, Homo sapiens, UniProt Q96RR4) | cell-free assay | – | – | – | IC50 | > 10 µM |
| COc1ccc(S(=O)(=O)Nc2ccc3oc(-c4ccc(NS(=O)(=O)c5cc(Br)ccc5OC)cc4)nc3c2)cc1 | MDH2 | enzyme activity | inhibitor | – | – | IC50 | > 62.5 µM |
| CCCCCCCCCC(=O)O | Gpr84 | cAMP | agonist | – | – | EC50 | > 10 µM |
| CC(O)CN1CCC(CC[S+]([O-])C(c2ccc(F)cc2)c2ccc(F)cc2)CC1 (stereo not drawn) | Transporter (Slc6a2, Rattus norvegicus, UniProt Q63380) | ligand displacement | – | radioligand | – | Ki | > 100 µM |
| CC(=O)N[C@@H](Cc1ccccc1)C(=O)N1CCC[C@H]1C(=O)N1CCC[C@H]1C(=O)N1CCC[C@H]1C(=O)N1CCC[C@H]1C(=O)O | Protein enabled homolog (ENAH, UniProt Q8N8S7) | binding | – | fluorescence | – | Kd | 500 µM |
